This note sets out measurements from ChEMBL document CHEMBL3393017, “Flavokawains B and C, melanogenesis inhibitors, isolated from the root of Piper methysticum and synthesis of analogs” (Bioorg Med Chem Lett, 2015).

For orientation: IC50 means the concentration needed to halve the response being measured.

Structures are written as SMILES.

One test deals with T1, Tyrosinase (Agaricus bisporus, UniProt O42713).
T1 sequence (O42713 whole entry): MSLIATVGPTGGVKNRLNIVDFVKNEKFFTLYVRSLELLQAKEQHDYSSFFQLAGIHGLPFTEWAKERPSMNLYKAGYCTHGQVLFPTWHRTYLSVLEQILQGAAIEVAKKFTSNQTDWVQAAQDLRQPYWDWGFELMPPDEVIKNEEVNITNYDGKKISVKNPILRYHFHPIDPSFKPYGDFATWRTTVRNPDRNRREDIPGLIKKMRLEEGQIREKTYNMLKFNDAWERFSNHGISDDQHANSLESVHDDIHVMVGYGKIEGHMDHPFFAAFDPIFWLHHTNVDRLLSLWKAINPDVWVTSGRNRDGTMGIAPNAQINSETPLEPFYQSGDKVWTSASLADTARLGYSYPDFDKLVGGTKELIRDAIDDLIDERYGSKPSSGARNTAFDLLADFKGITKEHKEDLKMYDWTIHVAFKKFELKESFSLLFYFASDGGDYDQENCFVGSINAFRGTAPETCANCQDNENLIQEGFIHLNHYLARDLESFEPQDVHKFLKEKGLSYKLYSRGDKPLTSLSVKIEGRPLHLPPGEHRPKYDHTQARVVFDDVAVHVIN
Nature of the test: Inhibition of mushroom tyrosinase using L-tyrosine as substrate after 20 mins by microplate reader.

Test [1] is described as follows: (§1) Antimelanogenic activity in mouse B16F10 cells assessed as inhibition of melanin production after 4 days. The test is classed as functional, cell-based. The following applies: B16-F10, 96 h. A digest of the protocol: (§2)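 MSH-activated B16 melanoma cells were treated in triplicate, with the medium changed daily. After 4 d the cells were lysed in 1 N NaOH, and relative melanin in the lysate was read at 400 nm. Compounds were screened at 10 ppm, and those giving >50% inhibition were retested at other concentrations to derive IC50. Viability was checked by crystal violet staining read at 590 nm.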

For another test, the system named is B16-F10. The description is as §1. The test is classed as functional, cell-based. The procedure, abridged: as §2

Consider `COc1ccc(/C=C/C(=O)c2c(O)cc(OC)cc2OC)cc1` [FLAVOKAWAIN A], for which the IC50 entry against Tyrosinase is recorded as “Not Active”.
Still for that read-out and setting: the same measure for `COc1ccc(/C=C/C(=O)c2c(O)cc(OC)cc2OC)c(OC)c1`: “Not Active”.
Consider `COc1cc(O)c(C(=O)/C=C/c2ccc(O)cc2O)c(OC)c1`, for which the IC50 result on Tyrosinase is “Not Active”; in test [1], 3.4 µM.
Turning to `COc1cc(O)c(C(=O)/C=C/c2ccccc2OC)c(OC)c1`, the IC50 result at Tyrosinase is “Not Active”; in test [1], 3.8 µM.
Turning to `COc1cc(O)c(C(=O)/C=C/c2ccc(O)cc2)c(OC)c1` [FLAVOKAWAIN C], the IC50 entry against Tyrosinase is “Not Active”; in test [1] it was 6.9 µM. In addition, the inhibition entry in the test on B16-F10 is “Dose-dependent effect”.
Regarding `CCc1ccccc1/C=C/C(=O)c1c(O)cc(OC)cc1OC`, the IC50 entry at Tyrosinase is “Not Active”; in test [1], 2.5 µM.
With `COc1cc(O)c(C(=O)/C=C/c2ccc(O)c(O)c2)c(OC)c1`, the IC50 entry against Tyrosinase was “Not Active”; in test [1] it was 31.6 µM.
As for `O=c1cc(CO)occ1O` [KOJIC ACID], the IC50 in test [1] was more than 500 µM.
Take `COc1cc(O)c(C(=O)/C=C/c2ccccc2C(C)C)c(OC)c1`: the values for the IC50 result (on Tyrosinase; in test [1]) were “Not Active” and 2.7 µM, respectively.
The matching figures for `COc1cccc(/C=C/C(=O)c2c(O)cc(OC)cc2OC)c1`: “Not Active” and 3.1 µM.
The matching figures for `COc1cc(O)c(C(=O)/C=C/c2ccccc2C)c(OC)c1`: “Not Active” and 3 µM.
The matching figures for `COc1cc(O)c(C(=O)/C=C/c2cccc(O)c2)c(OC)c1`: “Not Active” and 9.9 µM.
As for `COc1cc(O)c(C(=O)/C=C/c2ccccc2)c(OC)c1` [FLAVOKAWAIN B], the IC50 result on Tyrosinase is “Not Active”; in test [1] it was 7.7 µM. Moreover, in the test with B16-F10, the inhibition entry was “Dose-dependent effect”.
`COc1cc(O)c(C(=O)/C=C/c2c(C)cccc2C)c(OC)c1`: the IC50 result against Tyrosinase is “Not Active”; in test [1], 9.9 µM.
For `COc1cc(O)c(C(=O)/C=C/c2ccccc2O)c(OC)c1` the same measures were “Not Active” and 2.3 µM.
